Holding throughout (format): functional
For assay [1], the system named is Rattus norvegicus. Put plainly: Compound was evaluated in vivo for the % change in the frequency of spontaneous bladder contractions in the rat after oral administration of a dose of 10 mg/kg.
Assay [2] has as its system Rattus norvegicus. Kind of assay: compound was evaluated in vivo for maximum % change in MAP in normotensive rat model after oral administration of a dose of 10 mg/kg. In short, it runs like this:
(§1)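 Normotensive rats given test compound orally in a separate group from the efficacy animals. Mean arterial pressure and heart rate recorded after dosing, with maximum % change in MAP from initial values reported. ED20 is the oral dose causing a 20% drop in MAP.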

Assay [3] is filed under the species Rattus norvegicus. Kind of assay: In vitro inhibitory concentration that relaxes KCL induced contraction in rat detrusor strips by 50%. The conditions noted are these: Rattus norvegicus. In short, it runs like this:
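Female Sprague-Dawley rat (250-350 g) detrusor strips, 4-5 mm by 10 mm, pretensioned 0.25-0.5 g in a tissue bath and contracted with an additional 15 mM KCl. Compounds added as cumulative concentrations to steady state. Contractility measured as 5 min area under the contraction curve per concentration; IC50 is the concentration relaxing KCl-induced contraction by 50%. Glyburide added at end.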

The subject of assay [4] is Rattus norvegicus. Kind of assay: compound was evaluated in vivo for maximum % change in MAP in normotensive rat model after oral administration of a dose of 30 mg/kg. The method in brief:
as §1

The IC50 is the concentration that inhibits the measured activity by half. Read a high IC50 as a need for much substance. As to `CC(/N=C(\NC#N)Nc1ccc(C#N)cc1)C(C)(C)C` (stereo unspecified), the results for the Change in assay [1] and in assay [2] were -27% and -19%, respectively. In assay [3], this molecule returned an IC50 of 190 nM.
Consider `CC(/N=c1\c(O)c(O)\c1=N/c1ccc(C#N)cc1)C(C)(C)C` (stereo unspecified), for which the Change is 8% in assay [4] and -83% in assay [1]. The IC50 in assay [3] came to 520 nM.

For the origin of these results see ChEMBL document CHEMBL1132984 (J Med Chem, 2000).
